{"source": "ChEMBL document CHEMBL1141285", "about": "“Antimicrobial compounds from the Australian desert plant Eremophila neglecta” (2007)", "key": {"Staphylococcus aureus [1]": {"test_system": "Staphylococcus aureus", "assay": "Antimicrobial activity against Staphylococcus aureus ATCC 29213 by broth microdilution method", "format": "functional", "in_short": "(§1)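 Broth microdilution in cation-adjusted MH II broth with 2% DMSO in the 2-fold serial dilutions (final 1% v/v), done in duplicate. Bacteria grown on 5% sheep blood agar at 37 °C. Final inoculum 5 × 10^5 CFU/mL. Plates shaken 10 min, then incubated overnight at 37 °C. MIC is the lowest concentration with no growth in both duplicate wells.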"}, "Staphylococcus aureus [2]": {"test_system": "Staphylococcus aureus", "assay": "Antimicrobial activity against Staphylococcus aureus ATCC 25923 by broth microdilution method", "format": "functional", "in_short": "as §1"}, "Streptococcus pneumoniae": {"test_system": "Streptococcus pneumoniae", "assay": "Antimicrobial activity against Streptococcus pneumoniae ATCC 49619 by broth microdilution method", "format": "functional", "in_short": "as §1, with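 “brain heart infusion” for “cation-adjusted MH II”, “duplicate.” for “duplicate. Bacteria grown on 5% sheep blood agar at 37 °C.”, “°C with 5% CO2.” for “°C.”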"}, "Streptococcus pyogenes": {"test_system": "Streptococcus pyogenes", "assay": "Antimicrobial activity against Streptococcus pyogenes ATCC 10389 by broth microdilution method", "format": "functional", "in_short": "as §1, with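 “brain heart infusion” for “cation-adjusted MH II”, “duplicate.” for “duplicate. Bacteria grown on 5% sheep blood agar at 37 °C.”, “°C with 5% CO2.” for “°C.”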"}, "Escherichia coli": {"test_system": "Escherichia coli", "assay": "Antimicrobial activity against Escherichia coli ATCC 25922 at 621.5 uM by broth microdilution method", "format": "functional, organism-based"}, "Salmonella typhimurium": {"test_system": "Salmonella typhimurium", "assay": "Antimicrobial activity against Salmonella Typhimurium ATCC 13311 at 621.5 uM by broth microdilution method", "format": "functional, organism-based", "details": "Salmonella enterica subsp. enterica serovar Typhimurium"}, "Pseudomonas aeruginosa": {"test_system": "Pseudomonas aeruginosa", "assay": "Antimicrobial activity against Pseudomonas aeruginosa ATCC 27853 at 621.5 uM by broth microdilution method", "format": "functional, organism-based"}, "Staphylococcus aureus [3]": {"test_system": "Staphylococcus aureus", "assay": "Antimicrobial activity against Staphylococcus aureus ATCC 29213 by broth microdilution method"}, "Staphylococcus aureus [4]": {"test_system": "Staphylococcus aureus", "assay": "Antimicrobial activity against Staphylococcus aureus ATCC 29213 at 621.5 uM by broth microdilution method", "format": "functional, organism-based"}}, "note": "Activity calls are given as the source filed them. The rule behind the calls is not given here.", "data": [{"molecule": "CC(C)=CCCC1=COC2=C(C)C(=O)C(=O)c3c(C)ccc1c32", "values": [{"measurement": "MBC", "setting": "Staphylococcus aureus [1]", "result": 203, "unit": "µM"}, {"measurement": "MIC", "setting": "Staphylococcus aureus [1]", "result": 25.3, "unit": "µM"}, {"measurement": "MBC", "setting": "Staphylococcus aureus [2]", "result": 50.6, "unit": "µM"}, {"measurement": "MIC", "setting": "Staphylococcus aureus [2]", "result": 25.3, "unit": "µM"}, {"measurement": "MBC", "setting": "Streptococcus pneumoniae", "result": 12.7, "unit": "µM"}, {"measurement": "MIC", "setting": "Streptococcus pneumoniae", "result": 6.5, "unit": "µM"}, {"measurement": "MBC", "setting": "Streptococcus pyogenes", "result": 203, "unit": "µM"}, {"measurement": "MIC", "setting": "Streptococcus pyogenes", "result": 102, "unit": "µM"}, {"measurement": "Activity", "setting": "Escherichia coli", "result": "inactive"}, {"measurement": "Activity", "setting": "Salmonella typhimurium", "result": "inactive"}, {"measurement": "Activity", "setting": "Pseudomonas aeruginosa", "result": "inactive"}]}, {"molecule": "CN[C@H](CC(C)C)C(=O)N[C@H]1C(=O)N[C@@H](CC(N)=O)C(=O)N[C@H]2C(=O)N[C@H]3C(=O)N[C@H](C(=O)N[C@H](C(=O)O)c4cc(O)cc(O)c4-c4cc3ccc4O)[C@H](O)c3ccc(c(Cl)c3)Oc3cc2cc(c3O[C@@H]2O[C@H](CO)[C@@H](O)[C@H](O)[C@H]2O[C@H]2C[C@](C)(N)[C@H](O)[C@H](C)O2)Oc2ccc(cc2Cl)[C@H]1O", "note": "[VANCOMYCIN]", "values": [{"measurement": "MIC", "setting": "Staphylococcus aureus [3]", "result": 0.7, "unit": "µM"}]}, {"molecule": "GENTAMICIN", "values": [{"measurement": "MIC", "setting": "Staphylococcus aureus [1]", "result": 1, "unit": "µM"}]}, {"molecule": "CC(C)=CCC[C@H](C)[C@@H]1CC[C@@H](C)c2c(O)cc(CO)cc21", "values": [{"measurement": "MBC", "setting": "Staphylococcus aureus [1]", "result": 25.8, "unit": "µM"}, {"measurement": "MIC", "setting": "Staphylococcus aureus [1]", "result": 25.8, "unit": "µM"}, {"measurement": "MBC", "setting": "Staphylococcus aureus [2]", "result": 25.8, "unit": "µM"}, {"measurement": "MIC", "setting": "Staphylococcus aureus [2]", "result": 25.8, "unit": "µM"}, {"measurement": "MBC", "setting": "Streptococcus pneumoniae", "result": 12.9, "unit": "µM"}, {"measurement": "MIC", "setting": "Streptococcus pneumoniae", "result": 12.9, "unit": "µM"}, {"measurement": "MBC", "setting": "Streptococcus pyogenes", "result": 12.9, "unit": "µM"}, {"measurement": "MIC", "setting": "Streptococcus pyogenes", "result": 12.9, "unit": "µM"}, {"measurement": "Activity", "setting": "Escherichia coli", "result": "inactive"}, {"measurement": "Activity", "setting": "Salmonella typhimurium", "result": "inactive"}, {"measurement": "Activity", "setting": "Pseudomonas aeruginosa", "result": "inactive"}]}, {"molecule": "CC(C)=CCC[C@H](C)[C@@H]1CC[C@@H](C)c2c(O)cc(C(=O)O)cc21", "values": [{"measurement": "MBC", "setting": "Staphylococcus aureus [1]", "result": 49.3, "unit": "µM"}, {"measurement": "MIC", "setting": "Staphylococcus aureus [1]", "result": 49.3, "unit": "µM"}, {"measurement": "MBC", "setting": "Staphylococcus aureus [2]", "result": 99, "unit": "µM"}, {"measurement": "MIC", "setting": "Staphylococcus aureus [2]", "result": 49.3, "unit": "µM"}, {"measurement": "MBC", "setting": "Streptococcus pneumoniae", "result": 49.3, "unit": "µM"}, {"measurement": "MIC", "setting": "Streptococcus pneumoniae", "result": 24.7, "unit": "µM"}, {"measurement": "MBC", "setting": "Streptococcus pyogenes", "result": 99, "unit": "µM"}, {"measurement": "MIC", "setting": "Streptococcus pyogenes", "result": 24.7, "unit": "µM"}, {"measurement": "Activity", "setting": "Escherichia coli", "result": "inactive"}, {"measurement": "Activity", "setting": "Salmonella typhimurium", "result": "inactive"}, {"measurement": "Activity", "setting": "Pseudomonas aeruginosa", "result": "inactive"}]}, {"molecule": "CC(=O)OCc1cc(O)c2c(c1)[C@H]([C@@H](C)CCC=C(C)C)C[C@H](OC(C)=O)[C@H]2C", "values": [{"measurement": "Activity", "setting": "Staphylococcus aureus [4]", "result": "inactive"}]}]}
